MITF TRPM1 HTS – MITF TRPM1 promoter activation in melanoma cells | SK-MEL-5 TRPM1-promoter luciferase, 24 h; % of positive control, neutral wells = 0 | activation, % at 12.5 µM | 300,000 tested, 0.75% active | AID 588334;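 active = mean activation of at least 80% with every replicate also reaching 80%; inconclusive = mean reaches 80% but some replicate falls short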
Vif imaging – blocks HIV Vif function | inhibition, % at 7.49 µM | AID 602346 | 340,000 tested, 0.35% active | HEK293T cells, Vif self-association by quenched fluorescence, imaging, 24 h; in the data active = inhibition above about 50%, passing the limit was not always enough; inconclusive = no clear call, values can overlap the other calls; inactive = below about 31%
XiGFP reactiv – reactivates the inactive X chromosome in mouse fibroblasts. XiGFP mouse fibroblasts, % GFP-positive cells imaging, 3 d; cells co-treated with 5-aza-dC sensitizer; scaled so ellipticine positive control = 100%. activation, % at 7.58 µM. 360,000 tested, 0.055% active. AID 743238;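 active = mean normalized replicate activation at least 10% and every replicate at or above 10%; inconclusive = only one of the two criteria met; inactive = mean below 10% and not all replicates reach 10%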
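material = 68-5-11 XiGFP fibroblast line | medium = DMEM plus 5-aza-dC sensitizer | schedule = 3 days compound exposure | benchmarks = positive control ellipticine, 6 µM final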
Wnt act – Wnt/beta-catenin pathway activation; AID 743398; 300,000 tested, 1.2% active; Wnt/beta-catenin reporter cell assay, activator, plate reader; activation, % at 9.35 µM; in the data active = activation above about 30%, passing the limit was not always enough; inconclusive = no clear call, values can overlap the other calls
esBAF inh – blocks esBAF chromatin remodeling in mouse ES cells; Bmi1-luciferase knock-in reporter, 24 h; 100% = twice the neutral-well signal; reporter increase, % at 12.5 µM; 350,000 tested, 2% active; AID 602393; in the data active = activation above about 40%; inconclusive = no clear call, values can overlap the other calls;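 also: a rise in the Bmi1 reporter signal indicates esBAF inhibition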
Numbers stand for hits; n = inactive; u = inconclusive; x = no result given. This is a sample that favours compounds with a hit; in the whole collection about 2.6% have one here.

SMILES	MITF TRPM1 HTS	Vif imaging	XiGFP reactiv	Wnt act	esBAF inh
Cc1nnc(SCc2cccc(CSc3nnc(C)s3)c2)s1	n	n	x	n	u
COc1ccc(/C=N/Nc2ccccc2C(=O)O)cc1Cn1cc([N+](=O)[O-])cn1	n	x	n	n	48
C[C@@H]1CN([C@H](C)CO)S(=O)(=O)c2ccc(-c3cccc(F)c3)cc2O[C@H]1CN(C)CC1CC1	x	x	n	x	n
CCCNC(=O)NC[C@@H]1[C@@H](c2ccc(C3=CCCC3)cc2)[C@H](CO)N1C(C)=O	x	x	n	x	n
O=C(Nc1ccccc1)c1ccc(-c2ccc(Br)cc2)o1	x	n	x	33	n
CC(C)NC(=O)N(C)C[C@H]1Oc2ccc(NS(=O)(=O)c3cn(C)cn3)cc2CC(=O)N([C@H](C)CO)C[C@@H]1C	x	x	n	x	n
COc1cccc(OCc2cc(C(=O)N(C)C3CCOCC3)no2)c1	n	x	n	n	x
O=C(c1ccccc1)N1CCc2ccccc21	n	x	x	x	x
C[C@H]1CN(C)C(=O)Cc2cc(NS(C)(=O)=O)ccc2O[C@@H]1CN(C)S(C)(=O)=O	x	x	n	x	x
CCOc1ccc(Nc2nc3c(C)cccc3cc2C#N)cc1	n	82	n	n	n
OC1c2cc(Br)ccc2N=C2CCCCCN21 (stereo not drawn)	x	n	n	n	44
COc1cc(NC(=O)NCc2ccco2)ccc1-c1ccc(NC(=O)NCc2ccco2)cc1OC	n	90	n	n	n
CCOc1ccc(-c2noc(-c3ccncc3)n2)cc1OCC	x	n	x	n	n
C[C@H](CO)N1C[C@H](C)[C@H](CN(C)Cc2ccccc2)Oc2ccc(NS(=O)(=O)c3cn(C)cn3)cc2C1=O	x	x	n	x	n
COc1ccc2c3c(n(C)c2c1)[C@@H](CO)N(C(=O)C1CC1)CC31CN(C(=O)Nc2cccc(F)c2)C1	x	x	n	x	x
COc1ccc(S(=O)(=O)NC2(C(F)(F)F)NC(=O)N(CCc3ccccc3)C2=O)cc1 (stereo not drawn)	x	55	n	n	n
N#Cc1ccc(C(=O)NC2CCCCCCC2)cc1	107	n	n	n	53
O=c1c2c(nc3cc(-c4ccc(F)cc4)[nH]n13)CCC2	87.3	n	n	n	x
CO[C@H]1CN(C)C(=O)c2cc(NC(=O)C3CCC3)ccc2OC[C@H](C)N(C)C[C@@H]1C	x	x	n	x	n
O=[N+]([O-])c1cccc(NC(=S)N2CCc3ccccc3C2)c1	n	n	n	n	58
Cc1ccc(Nc2nc(N)nc(CCl)n2)cc1	x	n	n	39	x
c1cc2c(cc1Nc1nc(-c3ccc4c(c3)OCO4)cs1)OCCO2	x	n	x	x	n
O=C(O)COc1ccc2c(c1)O/C(=C\c1cccs1)C2=O	n	n	n	n	n
COc1ccc(OCCNS(=O)(=O)c2ccccc2)cc1	n	52.2	x	n	n
CC1SCC(=NOCc2ccccc2)CS1 (stereo not drawn)	x	n	n	48	x
SMILES	MITF TRPM1 HTS	Vif imaging	XiGFP reactiv	Wnt act	esBAF inh
COc1cc2ccccc2cc1C(=O)NC1CCCC1	n	n	n	n	96.4
CC1(C)CC2CC(C)(CN2C(=O)COC(=O)c2cccc([N+](=O)[O-])c2)C1 (stereo not drawn)	n	n	n	n	x
COc1ccc(NC(=O)CCc2ccccc2)cc1S(=O)(=O)N1CCCCC1	x	n	141	n	n
COc1cccc2cc(CC(=O)c3ccc(C)cc3C)c(=O)oc12	90	n	n	n	87
O=C(C[C@H]1C[C@H]2c3cc(NC(=O)C4CCC4)ccc3O[C@H]2[C@H](CO)O1)NCc1cc(F)ccc1F	x	x	n	x	n
O=C1[C@H](Cc2ccc(C(F)(F)F)cc2)CCn2nncc2COC[C@H]2CCCCN12	x	x	n	x	x
CNc1ccccc1C(=O)OCC(=O)c1ccccc1	n	n	x	x	59
Nc1nnc(SCC(=O)c2cccc([N+](=O)[O-])c2)s1	n	n	n	n	x
CCCOc1ccc(-c2cnc(N)s2)cc1	87.6	x	x	n	76.2
O=C(CCn1c(=O)[nH]c2ccsc2c1=O)NCCc1ccc(Cl)cc1	n	n	x	n	n
CCOc1ncccc1C(=O)Nc1ccc2c(c1)OCO2	n	n	n	n	x
Cc1cc(=O)oc2cc(NC(=O)c3ccccc3C(=O)O)ccc12	n	n	n	n	n

Screens (PubChem BioAssay)
